Converted amounts (≈) assume the structure as drawn.
Experiments:
[1] = system: Staphylococcus aureus; experiment: Antibacterial activity against Staphylococcus aureus assessed as inhibition of microbial growth incubated for 18 to 22 hrs by broth microdilution method; assay type: functional
Outline: (§1)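 Broth microdilution in Mueller-Hinton II broth following NCCLS recommendations; compounds dissolved in DMSO.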

[2] = system: Staphylococcus warneri; experiment: Antibacterial activity against Staphylococcus warneri assessed as inhibition of microbial growth incubated for 18 to 22 hrs by broth microdilution method; assay type: functional; outline: as §1
[3] = system: Enterococcus faecalis; experiment: Antibacterial activity against Streptococcus faecalis assessed as inhibition of microbial growth incubated for 18 to 22 hrs by broth microdilution method; assay type: functional; outline: as §1
[4] = system: Escherichia coli; experiment: Antibacterial activity against Escherichia coli assessed as inhibition of microbial growth incubated for 18 to 22 hrs by broth microdilution method; assay type: functional; outline: as §1
[5] = system: Proteus mirabilis; experiment: Antibacterial activity against Proteus mirabilis assessed as inhibition of microbial growth incubated for 18 to 22 hrs by broth microdilution method; assay type: functional; outline: as §1
[6] = system: Enterobacter; experiment: Antibacterial activity against Enterobacter spp. assessed as inhibition of microbial growth incubated for 18 to 22 hrs by broth microdilution method; assay type: functional; outline: as §1
[7] = system: Klebsiella oxytoca; experiment: Antibacterial activity against Klebsiella oxytoca assessed as inhibition of microbial growth incubated for 18 to 22 hrs by broth microdilution method; assay type: functional; outline: as §1
[8] = system: Candida albicans; experiment: Antifungal activity against Candida albicans clinical isolates assessed as inhibition of microbial growth incubated for 24 hrs by broth microdilution method; assay type: functional
Outline: (§2)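 Twenty-two clinical Candida isolates (8 C. albicans, 4 C. glabrata, 3 C. tropicalis, 3 C. krusei, 2 C. parapsilosis, 2 C. sake) were identified by colony morphology and biochemistry and subcultured at 35 °C for purity. Compounds were dissolved in DMSO and tested by broth microdilution in Sabouraud dextrose broth per NCCLS/CLSI/EUCAST guidance. Values are geometric mean MIC per species (µg/mL).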

[9] = system: Nakaseomyces glabratus; experiment: Antifungal activity against Candida glabrata clinical isolates assessed as inhibition of microbial growth incubated for 24 hrs by broth microdilution method; assay type: functional; outline: as §2
[10] = system: Candida tropicalis; experiment: Antifungal activity against Candida tropicalis clinical isolates assessed as inhibition of microbial growth incubated for 24 hrs by broth microdilution method; assay type: functional; outline: as §2
[11] = system: Pichia kudriavzevii; experiment: Antifungal activity against Candida krusei clinical isolates assessed as inhibition of microbial growth incubated for 24 hrs by broth microdilution method; assay type: functional; outline: as §2
[12] = system: Candida parapsilosis; experiment: Antifungal activity against Candida parapsilosis clinical isolates assessed as inhibition of microbial growth incubated for 24 hrs by broth microdilution method; assay type: functional; details: Lodderomyces parapsilosis; outline: as §2
[13] = system: [Candida] sake; experiment: Antifungal activity against Candida sake clinical isolates assessed as inhibition of microbial growth incubated for 24 hrs by broth microdilution method; assay type: functional; details: Fermentozyma sake; outline: as §2
[14] = Cytotoxicity against human Hep2 cells assessed as reduction in cell viability incubated for 24 hrs by trypan blue dye exclusion assay; assay type: cell-based; details: HEp-2 cells
Outline: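 Hep2 (human laryngeal epidermoid carcinoma) cells were exposed to five concentrations from 0.05 to 100 µg/mL for 24 h at 37 °C, and viability was scored by Trypan Blue exclusion as survival fraction. Controls were medium alone, DMSO-treated cells and 1 mM sodium nitroprusside. CC50 is the mean ± SD of at least three independent experiments.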

[15] = Selectivity index, ratio of CC50 for human Hep2 cells to MIC for Candida albicans clinical isolates; assay type: toxicity; details: HEp-2 cells, read-out: Selectivity Index
Outline: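 Calculated as Hep2 CC50 (Trypan Blue exclusion, 24 h, 37 °C) divided by MIC against C. albicans.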

[16] = system: Streptococcus alpha-hemolyticus (Streptococcus sp.); experiment: Antibacterial activity against Streptococcus Streptococcus alpha hemolyticus assessed as inhibition of microbial growth incubated for 18 to 22 hrs by broth microdilution method

MIC [1] | MIC [2] | MIC [3] | MIC [4] | MIC [5] | MIC [6] | MIC [7] | MIC [8] | MIC [9] | MIC [10] | MIC [11] | MIC [12] | MIC [13] | SMILES | CC50 at 24 h [14] | selectivity ratio [15] | MIC [16]
≥ 256 µg/mL | ≥ 256 µg/mL | ≥ 256 µg/mL | ≥ 256 µg/mL | ≥ 256 µg/mL | ≥ 256 µg/mL | ≥ 256 µg/mL | 2 µg/mL | 2 µg/mL | 2 µg/mL | 2 µg/mL | 2 µg/mL | 2 µg/mL | CC(C)=N/N=C1\NC(=O)CS1 | 68.4 µg/mL (≈ 399 µM) | 34 | ≥ 256 µg/mL
≥ 256 µg/mL | ≥ 256 µg/mL | ≥ 256 µg/mL | ≥ 256 µg/mL | ≥ 256 µg/mL | ≥ 256 µg/mL | ≥ 256 µg/mL | 2 µg/mL | 2 µg/mL | 2 µg/mL | 2 µg/mL | 2 µg/mL | 2 µg/mL | CCC/C(C)=N\N=C1/NC(=O)CS1 | 93.4 µg/mL (≈ 469 µM) | 46.5 | ≥ 256 µg/mL
≥ 256 µg/mL | ≥ 256 µg/mL | ≥ 256 µg/mL | ≥ 256 µg/mL | ≥ 256 µg/mL | ≥ 256 µg/mL | ≥ 256 µg/mL | 2 µg/mL | 1 µg/mL | 4 µg/mL | 2 µg/mL | 2 µg/mL | 2 µg/mL | CCC(CC)=N/N=C1\NC(=O)CS1 | 49.2 µg/mL (≈ 247 µM) | 24.5 | ≥ 256 µg/mL
≥ 256 µg/mL | ≥ 256 µg/mL | ≥ 256 µg/mL | ≥ 256 µg/mL | ≥ 256 µg/mL | ≥ 256 µg/mL | ≥ 256 µg/mL | 2 µg/mL | 2 µg/mL | 4 µg/mL | 8 µg/mL | 8 µg/mL | 8 µg/mL | CCCCC/C(C)=N\N=C1/NC(=O)CS1 | 71.8 µg/mL (≈ 316 µM) | 35.5 | ≥ 256 µg/mL
≥ 256 µg/mL | ≥ 256 µg/mL | ≥ 256 µg/mL | ≥ 256 µg/mL | ≥ 256 µg/mL | ≥ 256 µg/mL | ≥ 256 µg/mL | 4 µg/mL | 1 µg/mL | 1 µg/mL | 2 µg/mL | 2 µg/mL | 4 µg/mL | CCCC/C(CC)=N\N=C1/NC(=O)CS1 | 46.4 µg/mL (≈ 204 µM) | 11.5 | ≥ 256 µg/mL
≥ 256 µg/mL | ≥ 256 µg/mL | ≥ 256 µg/mL | ≥ 256 µg/mL | ≥ 256 µg/mL | ≥ 256 µg/mL | ≥ 256 µg/mL | 2 µg/mL | 1 µg/mL | 8 µg/mL | 2 µg/mL | 2 µg/mL | 2 µg/mL | CC1CCC/C1=N/N=C1\NC(=O)CS1 (centres undefined) | 52.8 µg/mL (≈ 250 µM) | 26 | ≥ 256 µg/mL
≥ 256 µg/mL | ≥ 256 µg/mL | ≥ 256 µg/mL | ≥ 256 µg/mL | ≥ 256 µg/mL | ≥ 256 µg/mL | ≥ 256 µg/mL | 2 µg/mL | 2 µg/mL | 2 µg/mL | 2 µg/mL | 2 µg/mL | 2 µg/mL | CC1CC/C(=N/N=C2\NC(=O)CS2)C1 (centres undefined) | 50.8 µg/mL (≈ 240 µM) | 25 | ≥ 256 µg/mL
≥ 256 µg/mL | ≥ 256 µg/mL | ≥ 256 µg/mL | ≥ 256 µg/mL | ≥ 256 µg/mL | ≥ 256 µg/mL | ≥ 256 µg/mL | 2 µg/mL | 1 µg/mL | 8 µg/mL | 2 µg/mL | 2 µg/mL | 2 µg/mL | CC1CCCC/C1=N/N=C1\NC(=O)CS1 (centres undefined) | 52.6 µg/mL (≈ 233 µM) | 26 | ≥ 256 µg/mL
≥ 256 µg/mL | ≥ 256 µg/mL | ≥ 256 µg/mL | ≥ 256 µg/mL | ≥ 256 µg/mL | ≥ 256 µg/mL | ≥ 256 µg/mL | 2 µg/mL | 1 µg/mL | 2 µg/mL | 8 µg/mL | 16 µg/mL | 16 µg/mL | C/C(=N/N=C1\NC(=O)CS1)c1cccs1 | > 100 µg/mL | > 50 | ≥ 256 µg/mL
≥ 256 µg/mL | ≥ 256 µg/mL | ≥ 256 µg/mL | ≥ 256 µg/mL | ≥ 256 µg/mL | ≥ 256 µg/mL | ≥ 256 µg/mL | 2 µg/mL | 1 µg/mL | 1 µg/mL | 8 µg/mL | 16 µg/mL | 16 µg/mL | C/C(=N/N=C1\NC(=O)CS1)c1ccccn1 | 56.8 µg/mL (≈ 242 µM) | 28 | ≥ 256 µg/mL
≥ 256 µg/mL | ≥ 256 µg/mL | ≥ 256 µg/mL | ≥ 256 µg/mL | ≥ 256 µg/mL | ≥ 256 µg/mL | ≥ 256 µg/mL | 2 µg/mL | 2 µg/mL | 2 µg/mL | 2 µg/mL | 2 µg/mL | 2 µg/mL | C/C(=N/N=C1/SCC(=O)N1Cc1ccccc1)c1cccnc1 | 37.4 µg/mL (≈ 115 µM) | 18.5 | –
≥ 256 µg/mL | ≥ 256 µg/mL | ≥ 256 µg/mL | ≥ 256 µg/mL | ≥ 256 µg/mL | ≥ 256 µg/mL | ≥ 256 µg/mL | 2 µg/mL | 2 µg/mL | 2 µg/mL | 2 µg/mL | 2 µg/mL | 2 µg/mL | O=C1CS/C(=N/N=C2CCCCC2)N1Cc1ccccc1 | 22.8 µg/mL (≈ 75.6 µM) | 11 | –
≥ 256 µg/mL | ≥ 256 µg/mL | ≥ 256 µg/mL | ≥ 256 µg/mL | ≥ 256 µg/mL | ≥ 256 µg/mL | ≥ 256 µg/mL | 2 µg/mL | 2 µg/mL | 2 µg/mL | 2 µg/mL | 2 µg/mL | 2 µg/mL | O=C1CSC(NN=C2CCCC2)=N1 | 22.2 µg/mL (≈ 113 µM) | 11.1 | ≥ 256 µg/mL

SMILES | MIC [1] | MIC [2] | MIC [3] | MIC [4] | MIC [5] | MIC [6] | MIC [7] | MIC [8] | MIC [9] | MIC [10] | MIC [11] | MIC [12] | MIC [13] | CC50 at 24 h [14] | selectivity ratio [15] | MIC [16]
Clc1ccccc1C(c1ccccc1)(c1ccccc1)n1ccnc1 [CLOTRIMAZOLE] | – | – | – | – | – | – | – | 2 µg/mL | 2 µg/mL | 2 µg/mL | 2 µg/mL | 2 µg/mL | 2 µg/mL | 38.8 µg/mL (≈ 113 µM) | 19 | –

From ChEMBL document CHEMBL4190362, “Synthesis, biological evaluation and quantitative structure-active relationships of 1,3-thiazolidin-4-one derivatives. A promising chemical scaffold endowed with high antifungal potency and low cytotoxicity” (Eur J Med Chem, 2017)
